Measured values reported in article PMC10984326 (Chemistry & biodiversity, 2023).

How the values were obtained:
A375 cells [1] = assay: Flow cytometry analysis of cell cycle; type: cell-based, human; conditions: for Cell cycle arrest: 5 x IC50; for Sub-G1 DNA content relative to control: 72 h, 5 x IC50 (7b 17.5 μM, 7c 21.5 μM), vs 0.2% DMSO
A375 cells [2] = assay: Wound-healing; type: cell-based, human; conditions: for Inhibition of migration of A375 cells: after 20, 48 and 54 h, 7b 3.5 μM, 7c 4.3 μM
[3] = system: Human primary dermal fibroblasts; assay: MTT cell viability assay, non-cancerous fibroblasts; type: cell-based; conditions: IC50 of cancer cells compared with IC50 of human fibroblasts
Procedure, shortened: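 Primary dermal fibroblasts were grown in fibroblast basal medium with low-serum growth supplement at 37°C, 5% CO2. Cells were seeded at 2×10^3/well, and after 24 h were exposed for 72 h to test compound (DMSO solution, up to 10 μM) or 0.1% DMSO. MTT was added for 4 h and the formazan dissolved in DMSO, with absorbance at 540 nm. IC50 came from non-linear regression, and SI from comparing A375 and 35404 IC50s with fibroblast IC50.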

35404 cells = assay: MTT cell viability assay, patient-derived melanoma metastasized to brain; type: cell-based, human; conditions: read-out: Antiproliferative activity (IC50, μM) 35404 cells, 72 h treatment, up to 10 μM, mean±SD (n=4), IN = inactive

SMILES	Cell cycle arrest (A375 cells [1]; 24 h)	DNA fragmentation (sub-G1 DNA) (A375 cells [1]; 24 h, 5 x IC50 (17.5 μM))	Cell cycle arrest (A375 cells [1]; 48 h and 72 h)	Sub-G1 DNA content relative to control (A375 cells [1])	Wound surface area (A375 cells [2]; 4 h of treatment, 3.5 μM (IC50), 0 h = 100%, control 76%) [%]	Inhibition of migration of A375 cells (A375 cells [2])	SI (selectivity index) [3]	IC50 (35404 cells) [µM]
Cc1cc(C(=O)/C(=C\c2cccc(F)c2)c2cccc(F)c2)c(C(=O)N2CCCCC2)c(=O)[nH]1 [Compound 7b, (Z)-4-(2,3-bis(3-fluorophenyl)acryloyl)-6-methyl-3-(piperidine-1-carbonyl)pyridin-2(1H)-one]	transient G2 and/or M phase arrest	Statistically significant DNA fragmentation	substantial G1 arrest	statistically significant increases	93	statistically significant inhibition of migration		
COc1ccc(/C=C(\C(=O)c2cc(C)[nH]c(=O)c2C(=O)N2CCCCC2)c2ccc(OC)c(C)c2)cc1C [Compound 7c, (Z)-4-(2,3-bis(4-methoxy-3-methylphenyl)acryloyl)-6-methyl-3-(piperidine-1-carbonyl)pyridin-2(1H)-one]			substantial G1 arrest	statistically significant increases		statistically significant inhibition of migration	>2	
Cc1cc(C(=O)/C(=C\c2ccc(C)c(Cl)c2)c2ccc(C)c(Cl)c2)c(C(=O)N2CCCCC2)c(=O)[nH]1 [Compound 7g, (Z)-4-(2,3-bis(3-chloro-4-methylphenyl)acryloyl)-6-methyl-3-(piperidine-1-carbonyl)pyridin-2(1H)-one]							>20	0.4 ± 0.2
